Bioassay records deposited in PubChem by several laboratories.
A selection: hits, their analogues and other compounds. The true share with any hit is near 2.1%.
DNMT1 inh = human DNMT1 methyltransferase inhibitors, primary screen, biochemical, molecular beacon, fluorescence, HinP1I cleavage, uHTS; AID 588458, 2011; 360,000 compounds, 0.83% hits; inhibition (reported as % activation of signal), % at 10 µM; DNA (cytosine-5)-methyltransferase 1 (Homo sapiens), P26358; in the data active means inhibition above about 50%
SUMO1-SIM PPI = modulators of SUMO1 protein-protein interactions, primary screen, biochemical, uHTS; Small ubiquitin-related modifier 1 (Homo sapiens), P63165; SUMO1 binding to a labelled peptide, TR-FRET, 1 h; inhibition, % at 20 µM; 360,000 compounds, 0.33% hits; in the data active means inhibition above about 37%
Target sequence (P63165 whole entry, looked up): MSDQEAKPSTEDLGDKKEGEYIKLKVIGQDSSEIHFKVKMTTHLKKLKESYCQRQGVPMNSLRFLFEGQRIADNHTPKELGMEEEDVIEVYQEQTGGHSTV
LMPTP block = LMPTP phosphatase inhibitors, primary screen, biochemical, fluorescence intensity, uHTS. Low molecular weight phosphotyrosine protein phosphatase (Homo sapiens), P24666. recombinant LMPTP-A, OMFP fluorogenic substrate. inhibition, % at 20 µM. 360,000 compounds, 0.22% hits. AID 651560, 2012;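 active means compounds that cut the enzyme signal by at least half of the control window in the single-dose screen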;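 further: plate controls were DMSO wells with enzyme plus substrate for no effect and substrate without enzyme for full effect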
Target sequence (P24666 whole entry, looked up): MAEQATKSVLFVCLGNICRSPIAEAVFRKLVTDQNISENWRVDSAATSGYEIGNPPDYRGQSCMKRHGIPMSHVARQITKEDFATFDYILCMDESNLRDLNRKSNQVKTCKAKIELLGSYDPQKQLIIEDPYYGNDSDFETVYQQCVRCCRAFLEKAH
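Assay system: LMPTP-A, protein tyrosine phosphatase of low molecular weight / Medium: pH 6.0 Bis-Tris buffer with DTT and Triton X-100 / Schedule: 50 min enzyme reaction at room temperature, protected from light / Measured by: endpoint fluorescence intensity from OMFP dephosphorylation / Read-out basis: % inhibition relative to no-enzyme and uninhibited control wells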
Scp-1 inhibitor = Scp-1 phosphatase inhibitors, primary screen, biochemical, colorimetric, uHTS; Recombinant Scp1, phosphopeptide, malachite green phosphate absorbance; inhibition, % at 20 µM; 340,000 compounds, 0.88% hits;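 active means inhibition above about 50% at 20 µM, limit read from the data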;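 further: plate controls were DMSO wells with enzyme for no effect and wells lacking enzyme for full effect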
Target sequence (Q9GZU7 76-261 limits assumed): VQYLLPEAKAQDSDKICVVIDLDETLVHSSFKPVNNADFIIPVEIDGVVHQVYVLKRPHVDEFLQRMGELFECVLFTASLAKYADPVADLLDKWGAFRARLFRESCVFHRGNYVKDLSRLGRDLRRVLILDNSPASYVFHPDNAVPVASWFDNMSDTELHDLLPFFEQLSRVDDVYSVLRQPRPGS
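Test system: SCP-1 phosphatase catalytic domain, residues 76-261; measured by: colorimetric phosphate reagent with accelerator and stabiliser, absorbance at 630 nm; timing: enzyme reaction 45 min at room temperature, colour 5 min, stabilisation 30 min; also added: Phosphorylated 17-residue peptide substrate; compound dosing: one concentration, 20 µM, with 1.0% DMSO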
STEP block = STEP phosphatase inhibitors, primary screen, biochemical, fluorescence intensity, uHTS; Tyrosine-protein phosphatase non-receptor type 5 (Homo sapiens), P54829; recombinant STEP, OMFP fluorogenic substrate; inhibition, % at 20 µM; 360,000 compounds, 0.25% hits;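 active means inhibition at 20 µM, scaled per plate between control wells, above about 37%, limit read from the data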;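 further: 0% = DMSO with enzyme and substrate and 100% = substrate only without enzyme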
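System: STEP (striatal-enriched tyrosine phosphatase) enzyme, cell-free; medium: Bis-Tris pH 6.0 buffer with DTT, detergent; dosing: 20 µM, 1% DMSO; times: reaction 20 min, ambient temperature; detection: fluorescence, 480/540 nm; read-out basis: normalized % inhibition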
GRK2 inh = compounds blocking aptamer binding on GRK2 – biochemical, human GRK2, bead flow cytometry, HTS, primary screen; Beta-adrenergic receptor kinase 1 (Homo sapiens), P25098; FAM-aptamer displacement from GRK2; inhibition of aptamer binding, % at 10 µM; 330,000 compounds, 0.59% hits; AID 488847, 2010;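 active means inhibition of aptamer binding above 40%, roughly 3 SD of noise, on plates passing a quality check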;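 further: median bead fluorescence of bound FAM aptamer so fluorescent compounds give negative values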
DNMT1 inh conf = DNMT1 methyltransferase inhibitor retest, confirmation, biochemical, molecular beacon, fluorescence, single concentration. shares compounds with DNMT1 inh. DNMT1 molecular beacon HinP1I cleavage. inhibition, % at 10 µM. 2,300 compounds, 8% hits;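 active means average inhibition of at least 30% in the single-concentration confirmation test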
Beacon interf = beacon fluorescence artifact counter-screen | DNMT1 molecular beacon spectral interference counterscreen, fluorescence 485/520 | 2,300 compounds, 1% hits | shares compounds with DNMT1 inh | activation (fluorescence interference), % at 10 µM;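 active means activation of at least 30% at 10 µM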;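 further: DNMT1 catalytic domain with a HinP1I cleavage step and a FAM/dabcyl DNA beacon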
* = called active by the depositor; · = no result shown; ! = a repeat was not active.

SMILES | DNMT1 inh | SUMO1-SIM PPI | LMPTP block | Scp-1 inhibitor | STEP block | GRK2 inh | DNMT1 inh conf | Beacon interf
COc1ccc(S(=O)(=O)NCc2ccc(C(=O)NCCN(C)Cc3ccccc3)cc2)cc1 | -4.8 | 3.8 | -2.1 | · | 0.3 | · | · | ·
CSc1nc(Sc2cccc(Cl)c2)c2ccccc2n1 | 86.8* | 2.1 | 0.8 | 2.6 | 1.8 | 0.0 | 6.6 | 4.1
Cc1cccc(C(=Cc2ccc([N+](=O)[O-])cc2)C(=O)O)c1 | 6.9 | -26.7 | -1.4 | · | -1.9 | · | · | ·
O=C(NCc1ccc(F)cc1)c1cc(C2CCCN(S(=O)(=O)c3ccccc3)C2)on1 (stereo not given) | -2.9 | -4.6 | 0.3 | · | -1.0 | · | · | ·
Cc1cc(F)ccc1-c1cc(C(=O)NCc2cccs2)[nH]n1 | 3.3 | 1.5 | 0.0 | · | -3.4 | · | · | ·
COC(=O)CCCn1cc(CN2CC(N3CCN(Cc4cccc(C)c4)CC3)CS2(=O)=O)nn1 (stereo not given) | · | 17.0 | 0.3 | · | · | · | · | ·
CC1=NN(c2nc(N)nc(/C(C#N)=C/c3ccc([N+](=O)[O-])o3)n2)C(C)(C)C1 | 53.9* | -12.9 | 2.7 | 64.1* | 7.0 | · | 1.9 | -0.1
CC(=O)N(C)C[C@@H]1Oc2ncc(Br)cc2C(=O)N([C@H](C)CO)C[C@@H]1C | 4.5 | 15.9 | -1.0 | · | -2.5 | · | · | ·
CC(=O)Oc1cccc(N2C(=O)c3ccc(C(=O)O)cc3C2=O)c1 | 5.1 | -27.9 | -1.4 | -0.1 | 9.7 | 0.0 | · | ·
COc1ccc(NC(=O)/C=C/c2ccco2)cn1 | 19.7 | -11.3 | 2.0 | 10.7 | 0.8 | 13.0 | · | ·
Cc1cccc2sc(NNC(=O)c3cc(-c4cccs4)nc4ccccc34)nc12 | 68.7* | 1.9 | 1.4 | 6.6 | 0.5 | 2.0 | 2.2 | 1.4
Cc1cc(C)cc(OCc2nc3ncc(Br)cc3[nH]2)c1 | 59.4* | -1.9 | 1.5 | -6.7 | 0.6 | 0.0 | 2.3 | 1.6
CCOC(=O)N1CCC(NS(=O)(=O)c2ccc3c(c2)oc(=O)n3C)CC1 | 52.7* | -0.3 | -0.3 | -2.5 | -0.7 | 0.0 | 2.7 | 4.4
NC(=O)CC(NC(=O)Cc1ccc(Cl)cc1)c1ccc(N2CCC(Cc3ccccc3)CC2)c([N+](=O)[O-])c1 (stereo not given) | 71.2* | -4.5 | 1.2 | -0.2 | -0.7 | 0.0 | 1.3 | 2.2
O=C(NCSc1ccnc(SCNC(=O)c2ccc(F)cc2)n1)c1ccc(F)cc1 | 51.8* | 2.0 | 0.0 | 38.0 | 6.5 | 0.0 | 2.7 | -5.6
CN(C)S(=O)(=O)N(CC(=O)N(Cc1ccccc1)Cc1ccccc1)c1ccccc1 | 55.5* | 1.3 | 12.6 | 38.9 | 6.6 | 0.0 | 2.6 | 3.9
CCCNC(=O)c1cc(C2CCCN(S(=O)(=O)c3cccs3)C2)on1 (stereo not given) | -0.2 | 3.1 | 0.7 | · | 1.2 | · | · | ·
[O-][n+]1c2ccccc2[n+]([O-])c2cc(O)ccc21 | 56.4* | 21.1 | 20.1 | 57.4* | 10.7 | 31.0 | 1.9 | 1.5
N=C1S/C(=C\c2ccco2)C(=O)N1c1nccs1 | 7.1 | 3.9 | 1.4 | -1.3 | 7.5 | 2.0 | · | ·
CCC1S/C(=N/S(=O)(=O)c2ccc(N)cc2)NC1=O (stereo not given) | 66.2* | -0.8 | -0.9 | 0.0 | 1.1 | · | 3.4 | 2.1
COc1ccc(-c2cc(OC(=O)c3ccc(F)cc3)c3c(C)oc(C)c3c(=O)c2)cc1 | · | · | · | · | · | 6.0 | · | ·
C=CCOC(=O)Nc1nc(CCNC(=O)OCc2ccccc2)c(C(=O)O)s1 | · | 0.5 | -0.4 | · | · | · | · | ·
CC[N+](C)(CC)CCOC(=O)C(O)(c1ccccc1)C1CCCCC1 (stereo not given) | -0.1 | 6.4 | -2.8 | -6.3 | -2.0 | 0.0 | · | ·
C[C@H](O)C#Cc1ccc2c(c1)O[C@@H](CN(C)Cc1ccc(-c3ccccc3)cc1)[C@H](C)CN([C@@H](C)CO)S2(=O)=O | -30.6 | 1.8 | 2.6 | · | -2.5 | · | · | ·
CCOC(=O)C(=O)N(C)c1c(CC)nc2c(OCc3ccc(OC)cc3)cccn12 | -0.8 | -1.8 | -0.8 | · | -2.6 | · | · | ·
SMILES | DNMT1 inh | SUMO1-SIM PPI | LMPTP block | Scp-1 inhibitor | STEP block | GRK2 inh | DNMT1 inh conf | Beacon interf
CCOc1ccc(NS(=O)(=O)c2ccc(NS(=O)(=O)c3ccccc3)cc2)cc1 | 2.5 | 1.7 | 1.6 | -6.2 | -2.2 | 0.0 | · | ·
CCc1ccc(-c2cc(C(F)(F)F)n3nc(C(=O)Nc4cnn(Cc5ccc(C)cc5)c4)cc3n2)s1 | 56.5* | -4.6 | 2.9 | -3.9 | 20.5 | 0.0 | -0.2 | -6.8
CC1=C(C(=O)N2CCCCCC2)CC(CC(=O)NC(c2ccccc2)c2ccccc2)C(=O)N1CCC1=CCCCC1 (stereo not given) | · | 13.6 | 11.2 | · | · | · | · | ·
CC1(C(=O)NS(=O)(=O)c2cccc(OC(F)F)c2)CCN1C(=O)c1ccco1 (stereo not given) | 4.5 | -3.6 | -1.8 | · | -3.5 | · | · | ·
O=C(CSc1ccc2ccccc2n1)Nc1nsc(-c2ccc(Cl)cc2)n1 | 76.6* | 43.1* | 55.9* | 0.1 | 13.7 | 0.0 | 1.1 | -2.9
CCOC(=O)C1(C)Oc2ccccc2C(c2ccc(OC)cc2)=C1C(=O)OC (stereo not given) | 12.3 | 1.9 | 0.4 | 3.9 | 5.5 | 1.0 | · | ·
Cn1c(-c2cccc(OCc3ccccc3)c2)nc2c1c(=O)[nH]c(=O)n2Cc1ccccc1 | 57.0* | -11.0 | -0.4 | -1.9 | -0.4 | 0.0 | 2.1 | -3.1
C=CCNC(=O)c1ccc2c(c1)N(CC)C(=O)c1ccccc1S2 | -0.2 | 0.9 | -2.1 | -4.5 | -4.6 | 0.0 | · | ·
